Consider one molecule from ChEMBL document CHEMBL4052637, “Discovery and Characterization of R/S-N-3-Cyanophenyl-N'-(6-tert-butoxycarbonylamino-3,4-dihydro-2,2-dimethyl-2H-1-benzopyran-4-yl)urea, a New Histone Deacetylase Class III Inhibitor Exerting Antiproliferative Activity against Cancer Cell Lines” (J Med Chem, 2017).

Activity calls are given as the source filed them. No cut-off for these calls is given here.

The test system of assay [1] is U-373MG ATCC. Nature of the assay: Inhibition of spheroid forming capacity of human U373 cells assessed as decrease in volume of multicellular tumor spheroids at 5 to 10 uM treated for 24 hrs measured after 96 hrs by bright field microscopic method. The assay is classed as functional, cell-based. In outline: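 Spheroids formed from 1 × 10^3 cells in 25 μL. Cells were pretreated 24 h with compound then left untreated 96 h, or untreated spheroids were cultured 96 h with compound. Surface measured from bright-field images; volume in voxels from 3D plots after image segmentation. Mean ± SD of three independent experiments.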

For assay [2], the system named is A498. As to the kind of experiment: Growth inhibition of human A498 cells after 48 hrs by SRB assay. The assay is classed as functional. Particulars: A498, 48 h. A general note: Sulforhodamine B stains cellular protein and so reports cell mass.
Assay [3] deals with HCT-116. As to the kind of experiment: Antiproliferative activity against p53 knock out human HCT116 cells after 72 hrs by MTT assay. The assay is classed as functional, cell-based. In outline: (§1)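 MTT assay: cells in RPMI 1640 with 10% heat-inactivated FCS at 37 °C and 5% CO2 were seeded 24 h before treatment. They were exposed 72 h to compound at 0.01–100 μM, with DMSO as solvent.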
On the technique in general: Tetrazolium assays rely on reduction of a dye to a coloured formazan, in cell work by metabolically active cells.

Assay [4] concerns SF-295. As to the kind of experiment: Growth inhibition of human SF295 cells after 48 hrs by SRB assay. The format is functional. The note with it: SF-295, 48 h.
Assay [5] has as its system KBC1. Nature of the assay: Antiproliferative activity against human KBC1 cells overexpressing ABCB1 after 72 hrs by MTT assay. The assay is classed as functional, cell-based. In outline: as §1
Assay [6] has as its system U-373MG ATCC. As to the kind of experiment: Antitumor activity against CM-Dil fluorescent dye labeled human U373 cells xenografted in zebrafish embryo at 5 to 10 uM preincubated with tumor for 30 to 36 hrs followed by tumor implantation in zebra fish yolk sac measured after 72 hrs by fluorescence microscopy. The format is functional, cell-based. In short, it runs like this:
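Cells were pretreated in vitro at 5 or 10 μM for 30 or 36 h and labeled with CM-DiI 2 h before injection. Then 100–200 cells were injected into the yolk sac of wild-type zebrafish 48 h post-fertilization, anesthetized in 0.02% tricaine. Embryos were kept 72 h at 28.5 °C in Danieau solution with 0.003% phenylthiourea, and fluorescence was quantified in eight fish per condition.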
On the technique in general: In xenograft studies the graft and the host belong to different species.

Assay [7] has as its system OVCAR-3. As to the kind of experiment: Growth inhibition of human OVCAR3 cells after 48 hrs by SRB assay. The format is functional. Particulars: OVCAR-3, 48 h.
The test system of assay [8] is SW-620. Nature of the assay: Growth inhibition of human SW620 cells after 48 hrs by SRB assay. The assay is classed as functional. Particulars: SW-620, 48 h.
Assay [9] relates to SF-539. As to the kind of experiment: Growth inhibition of human SF539 cells after 48 hrs by SRB assay. The assay is classed as functional. The note with it: SF-539, 48 h.
Assay [10] has as its system 786-0. Nature of the assay: Growth inhibition of human 786-0 cells after 48 hrs by SRB assay. The format is functional. Particulars: 786-0, 48 h.
In assay [11] the target is Polyamine deacetylase HDAC10 (Homo sapiens) (UniProt Q969S8). Nature of the assay: Inhibition of C-terminal His-tagged recombinant human HDAC10 expressed in baculovirus infected insect Sf9 cells at 0.1 to 100 uM using Fluor-de-Lys-SIRT1 as substrate after 15 mins by fluorescence assay.
In assay [12] the test system is Hs 683. As to the kind of experiment: Antiproliferative activity against human Hs683 cells transfected with SIRT1/2 siRNA at IC50 for MTT assay after 72 hrs by time-lapse videomicroscopy. The assay is classed as functional, cell-based.
The subject of assay [13] is SK-MEL-28. Nature of the assay: Growth inhibition of human SK-MEL-28 cells after 48 hrs by SRB assay. The note with it: SK-MEL-28, 48 h. The assay is classed as functional.
For assay [14], the target named is T1, NAD-dependent protein deacetylase sirtuin-2 (Homo sapiens) (UniProt Q8IXJ6).
T1 sequence (whole entry): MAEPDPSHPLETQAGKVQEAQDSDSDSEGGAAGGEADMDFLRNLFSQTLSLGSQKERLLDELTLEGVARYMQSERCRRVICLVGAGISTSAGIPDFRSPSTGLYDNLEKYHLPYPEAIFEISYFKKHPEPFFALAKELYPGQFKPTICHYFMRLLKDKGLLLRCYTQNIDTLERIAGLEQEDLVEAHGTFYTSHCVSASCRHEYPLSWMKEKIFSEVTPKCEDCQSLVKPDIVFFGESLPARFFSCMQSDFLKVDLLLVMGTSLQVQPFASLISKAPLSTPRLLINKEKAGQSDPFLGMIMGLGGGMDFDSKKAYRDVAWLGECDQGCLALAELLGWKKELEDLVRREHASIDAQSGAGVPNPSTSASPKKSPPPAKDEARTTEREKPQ
As to the kind of experiment: Inhibition of SIRT2 in human U373 cells assessed as increase of alpha-tubulin acetylation at 1 uM after 8 hrs by Western blotting method relative to control. The format is cell-based.

The target in assay [15] is NAD-dependent protein deacetylase sirtuin-3, mitochondrial (Homo sapiens, UniProt Q9NTG7). As to the kind of experiment: Inhibition of N-terminal His-tagged recombinant human SIRT-3 expressed in Escherichia coli using Fluor-de-Lys-SIRT1 as substrate after 15 mins by fluorescence assay.
Assay [16] in a line: Selectivity index, ratio of IC50 for mouse astrocytes to IC50 for human Hs683 cells.
Assay [17] deals with Protein deacetylase HDAC6 (Homo sapiens) (UniProt Q9UBN7). As to the kind of experiment: Inhibition of His-tagged recombinant human HDAC6 expressed in baculovirus infected insect cells at 0.1 to 100 uM using Fluor-de-Lys-SIRT1 as substrate after 15 mins by fluorescence assay.
The nature of assay [18]: Potency index, ratio of EX-527 IC50 to test compound IC50 for human U373 cells. The format is functional, U-373MG ATCC.
The test system of assay [19] is T98G. As to the kind of experiment: Antiproliferative activity against human T98G cells after 72 hrs by MTT assay. The format is functional, cell-based. In outline: as §1
Assay [20] concerns the target T2, NAD-dependent protein deacetylase sirtuin-1 (Homo sapiens) (UniProt Q96EB6).
T2 sequence (whole entry): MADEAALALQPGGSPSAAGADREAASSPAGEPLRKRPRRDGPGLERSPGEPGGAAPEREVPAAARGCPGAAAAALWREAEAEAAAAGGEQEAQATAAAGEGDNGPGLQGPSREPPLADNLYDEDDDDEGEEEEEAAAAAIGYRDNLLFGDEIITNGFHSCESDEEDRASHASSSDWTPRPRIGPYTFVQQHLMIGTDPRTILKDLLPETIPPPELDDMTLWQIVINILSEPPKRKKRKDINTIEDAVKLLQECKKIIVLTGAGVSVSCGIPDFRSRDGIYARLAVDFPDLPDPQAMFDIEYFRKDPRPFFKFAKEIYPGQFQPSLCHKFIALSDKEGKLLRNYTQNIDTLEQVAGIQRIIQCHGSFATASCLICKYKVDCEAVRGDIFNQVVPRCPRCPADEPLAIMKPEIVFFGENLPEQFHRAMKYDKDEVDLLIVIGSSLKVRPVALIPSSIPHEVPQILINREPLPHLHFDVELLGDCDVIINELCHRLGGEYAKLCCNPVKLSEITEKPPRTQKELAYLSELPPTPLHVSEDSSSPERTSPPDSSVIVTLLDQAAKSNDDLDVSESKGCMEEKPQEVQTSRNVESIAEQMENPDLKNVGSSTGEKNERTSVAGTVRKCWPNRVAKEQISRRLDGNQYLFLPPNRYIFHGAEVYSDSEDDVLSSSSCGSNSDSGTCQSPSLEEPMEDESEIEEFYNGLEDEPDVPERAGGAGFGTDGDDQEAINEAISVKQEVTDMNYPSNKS
Nature of the assay: Inhibition of SIRT1 in human Hs683 cells assessed as increase of histone H4 acetylation after 8 hrs by Western blotting method. The format is cell-based.

Assay [21] deals with T1, NAD-dependent protein deacetylase sirtuin-2 (Homo sapiens). As to the kind of experiment: Inhibition of SIRT2 in human U373 cells assessed as increase of alpha-tubulin acetylation after 8 hrs by Western blotting method. The format is cell-based.

One may read the GI50 as the concentration giving 50% growth inhibition. The term IC50 denotes the concentration that gives 50% inhibition.

NAD-dependent protein deacetylase sirtuin-3, mitochondrial, sequence (Q9NTG7 whole entry): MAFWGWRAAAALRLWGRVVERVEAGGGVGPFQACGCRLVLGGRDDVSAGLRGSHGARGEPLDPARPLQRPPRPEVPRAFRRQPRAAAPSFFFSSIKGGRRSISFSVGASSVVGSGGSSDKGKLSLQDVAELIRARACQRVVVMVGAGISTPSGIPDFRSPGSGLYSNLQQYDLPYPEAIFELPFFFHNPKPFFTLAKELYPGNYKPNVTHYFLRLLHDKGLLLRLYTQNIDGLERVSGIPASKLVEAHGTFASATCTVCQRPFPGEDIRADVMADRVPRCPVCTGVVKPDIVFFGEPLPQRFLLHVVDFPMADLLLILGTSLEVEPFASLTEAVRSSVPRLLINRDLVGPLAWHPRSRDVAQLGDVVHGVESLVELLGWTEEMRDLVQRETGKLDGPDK
Polyamine deacetylase HDAC10 (Homo sapiens), sequence (Q969S8 whole entry): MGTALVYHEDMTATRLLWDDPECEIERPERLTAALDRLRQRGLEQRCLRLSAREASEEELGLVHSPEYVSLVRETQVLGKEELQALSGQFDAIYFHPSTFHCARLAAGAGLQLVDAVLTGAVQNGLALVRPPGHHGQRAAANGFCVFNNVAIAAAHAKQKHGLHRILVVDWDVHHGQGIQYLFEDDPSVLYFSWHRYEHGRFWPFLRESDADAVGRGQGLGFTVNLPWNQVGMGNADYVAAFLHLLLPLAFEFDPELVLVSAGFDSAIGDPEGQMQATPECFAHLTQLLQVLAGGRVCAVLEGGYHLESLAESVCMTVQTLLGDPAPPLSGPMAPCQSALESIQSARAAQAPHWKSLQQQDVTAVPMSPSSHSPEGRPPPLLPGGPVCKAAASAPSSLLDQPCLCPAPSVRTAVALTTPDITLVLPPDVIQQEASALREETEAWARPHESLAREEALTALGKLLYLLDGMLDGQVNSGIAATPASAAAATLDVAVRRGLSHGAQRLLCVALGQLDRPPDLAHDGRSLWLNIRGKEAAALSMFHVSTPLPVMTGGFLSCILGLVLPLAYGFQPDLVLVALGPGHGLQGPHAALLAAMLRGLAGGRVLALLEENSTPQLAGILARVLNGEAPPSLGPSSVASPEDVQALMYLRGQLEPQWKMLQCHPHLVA
Protein deacetylase HDAC6 (Homo sapiens), sequence (Q9UBN7 whole entry): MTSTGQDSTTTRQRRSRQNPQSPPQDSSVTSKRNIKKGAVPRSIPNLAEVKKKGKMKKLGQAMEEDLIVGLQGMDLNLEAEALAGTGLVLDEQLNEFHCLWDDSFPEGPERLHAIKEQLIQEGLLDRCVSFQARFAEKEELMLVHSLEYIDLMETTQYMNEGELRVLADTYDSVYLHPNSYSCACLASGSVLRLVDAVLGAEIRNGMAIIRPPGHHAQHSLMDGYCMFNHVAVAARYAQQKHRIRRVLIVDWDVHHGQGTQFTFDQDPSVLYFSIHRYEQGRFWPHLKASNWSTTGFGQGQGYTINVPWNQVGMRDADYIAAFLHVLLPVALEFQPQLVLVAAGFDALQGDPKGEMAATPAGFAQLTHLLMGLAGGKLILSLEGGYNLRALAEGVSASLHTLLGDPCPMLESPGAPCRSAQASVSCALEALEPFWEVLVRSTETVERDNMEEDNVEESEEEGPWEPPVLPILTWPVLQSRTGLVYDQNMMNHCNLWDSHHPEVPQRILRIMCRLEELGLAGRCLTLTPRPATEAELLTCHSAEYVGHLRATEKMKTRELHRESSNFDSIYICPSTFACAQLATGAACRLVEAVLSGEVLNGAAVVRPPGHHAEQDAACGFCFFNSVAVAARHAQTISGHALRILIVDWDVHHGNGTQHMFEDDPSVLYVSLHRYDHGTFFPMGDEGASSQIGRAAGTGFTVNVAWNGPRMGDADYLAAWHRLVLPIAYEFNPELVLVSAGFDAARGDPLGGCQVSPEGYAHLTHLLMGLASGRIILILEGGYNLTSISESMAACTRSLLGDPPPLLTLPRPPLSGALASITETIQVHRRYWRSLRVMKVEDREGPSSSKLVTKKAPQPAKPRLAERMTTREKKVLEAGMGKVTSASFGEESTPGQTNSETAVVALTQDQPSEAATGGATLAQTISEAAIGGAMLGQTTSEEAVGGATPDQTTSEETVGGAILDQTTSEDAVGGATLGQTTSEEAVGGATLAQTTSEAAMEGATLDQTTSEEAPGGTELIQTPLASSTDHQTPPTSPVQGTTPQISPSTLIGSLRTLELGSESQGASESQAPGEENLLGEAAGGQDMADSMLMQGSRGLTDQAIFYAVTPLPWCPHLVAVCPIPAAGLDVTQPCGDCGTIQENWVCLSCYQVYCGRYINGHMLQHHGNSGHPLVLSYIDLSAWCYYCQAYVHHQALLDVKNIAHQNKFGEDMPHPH

For the molecule `CC(C)(C)OC(=O)Nc1ccc2c(c1)C(NC(=O)Nc1cccc(C#N)c1)CC(C)(C)O2` (stereo unspecified), the inhibition result in assay [1] is “Active”. Besides, the concentration for 50% growth inhibition (GI50) in assay [2] is 7.08 µM; in [4] it was 2.29 µM; in [7], 2.29 µM; in assay [8], 3.8 µM; in assay [9], 6.61 µM; in assay [10] it was 7.59 µM. The same molecule showed a 50% growth inhibitory concentration (GI50) in assay [13] of 6.46 µM. The result in [3], in assay [5], in assay [6] and in assay [12] was Active. For the same molecule, the inhibition result in [11] and in assay [17] was “inactive” each time. Moreover, the fold change (FC) in assay [14] amounted to 0.9. Also, the IC50 is more than 200 µM in assay [15] and 14 µM in assay [19]. In addition, the figures for the “Ratio IC50” value in assay [16] and in [18] were more than 10 and 20, respectively. Further, the inhibition entry in assay [20] and in [21] was “Dose-dependent effect” throughout.
